Measured values as given in paper PMC5901721 (Cancer research, 2018).

Experiments:
757 cancer cell lines = experiment: Cancer cell line screen; format: cell-based, human; conditions: 72 hours, up to 10 µM, p<0.05
In short: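 757 human cancer cell lines spanning 45 cancer types were seeded in 1536-well plates and exposed to a 7-point, half-log dilution series of test compound with a top concentration of 10 μM.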

PKCγ = experiment: Kinase selectivity profiling, 115 kinase panel; format: biochemical; conditions: 1 µM compound; apparent Km for ATP
DMPK [1] = target: T1, DMPK (Homo sapiens, UniProt Q09013); experiment: Competitive LanthaScreen Eu TR-FRET kinase binding assay; conditions: read-out: Kd DMPK; displacement of fluorescent tracer; Cheng-Prusoff equation
T1 sequence (Q09013 1-629): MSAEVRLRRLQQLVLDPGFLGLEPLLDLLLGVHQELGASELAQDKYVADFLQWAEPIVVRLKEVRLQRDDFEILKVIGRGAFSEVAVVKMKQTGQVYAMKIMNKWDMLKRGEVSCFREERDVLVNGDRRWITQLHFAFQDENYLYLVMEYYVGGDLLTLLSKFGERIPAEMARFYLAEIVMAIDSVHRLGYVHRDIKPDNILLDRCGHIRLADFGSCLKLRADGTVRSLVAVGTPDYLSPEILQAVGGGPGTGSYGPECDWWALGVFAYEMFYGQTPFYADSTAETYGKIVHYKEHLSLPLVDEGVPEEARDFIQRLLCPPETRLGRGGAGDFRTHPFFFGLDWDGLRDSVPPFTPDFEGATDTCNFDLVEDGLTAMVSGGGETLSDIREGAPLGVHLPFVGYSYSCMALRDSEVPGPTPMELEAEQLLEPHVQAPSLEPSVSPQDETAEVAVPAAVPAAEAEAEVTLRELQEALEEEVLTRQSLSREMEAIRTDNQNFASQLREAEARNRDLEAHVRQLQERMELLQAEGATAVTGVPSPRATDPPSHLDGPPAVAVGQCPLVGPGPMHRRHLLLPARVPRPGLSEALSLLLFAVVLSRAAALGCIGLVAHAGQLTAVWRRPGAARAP

MRCKβ [2] = experiment: Out-sourced dose-response kinase assays; format: biochemical; conditions: Cheng-Prusoff equation
MRCKβ [3] = format: cell-based, human; conditions: MDA MB 231 cells, inducible kinase domains, 60 minutes
In short: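 MDA MB 231 cells with doxycycline-inducible MRCKβ, ROCK1 or ROCK2 kinase domains were plated at 1.1×10⁵/well. After 24 h, 1 µg/ml doxycycline was given for 18 h, then test compound for 60 min. Lysis was in 50 mM Tris-HCl pH 7.4, 0.5% SDS with phosphatase inhibitors. pMLC2 was measured by quantitative western blot; mean ± SEM of 3-4 independent replicates.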

MRCKβ [4] = experiment: In-house kinase assay Ki compared with out-sourced values; format: biochemical
DMPK [5] = target: T1, DMPK; experiment: Kinase selectivity profiling, 115 kinase panel; format: binding; conditions: 1 µM compound
SCC12 cells [6] = experiment: Operetta high content morphology analysis; format: cell-based, human; conditions: 2 hours
In short: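 SCC12 cells were seeded at 1.5×10⁴ per 96-well and grown 24 h, then treated 2 h with DMSO or a dose range of test compound. Fixation was 4% PFA for 15 min, permeabilisation 0.5% Triton X-100 for 15 min, blocking 1% BSA for 30 min. Staining used phalloidin, DAPI and a whole-cell stain, followed by automated high-content imaging and morphology analysis.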

[7] = Skin and blood concentrations at DMBA/TPA experimental endpoint; format: in vivo, mouse; conditions: DMBA/TPA mice, topical 25 μg 5 times per week
In short: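 DMBA/TPA-initiated and promoted FVB mice were dosed topically with test compound 25 μg in 50 μL 80% (v/v) DMSO, 5 times per week. Skin and blood compound concentrations were measured by a contract laboratory at study end.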

ROCK2 = experiment: Kinase selectivity profiling, 115 kinase panel; format: biochemical; conditions: 1 µM compound; apparent Km for ATP
MRCKα pS1003 [8] = experiment: MRCKα pS1003 immunohistochemistry in DMBA/TPA treated skin and papillomas; format: in vivo, mouse; conditions: DMBA/TPA mice, topical 25 μg 5 times per week
In short: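 Skin sections from DMBA/TPA mice dosed topically with 25 μg test compound in 80% DMSO or vehicle were stained for MRCKα pS1003. Normal skin and papilloma areas were selected, cells auto-detected and cytoplasmic intensity measured. Histoscore = %low×100 + %medium×200 + %high×300. Data are mean ± SD from 19 mice per group; two-tailed unpaired t-tests.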

CDK9/Cyclin T1 = experiment: Kinase selectivity profiling, 115 kinase panel; format: biochemical; conditions: 1 µM compound
MRCKα pS1003 [9] = experiment: MRCKα pS1003 staining of mouse skin after topical treatment; format: in vivo; conditions: FVB mouse, topical 4 X 25 µg over 2 days
In short: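 FVB mice (5 per group) received topical 25 μg test compound in 50 μL 80% (v/v) DMSO, or 50 μL vehicle. Four applications were given over 2 days. Mice were culled 2 h after the final treatment, and skin was taken for MRCKα pS1003 staining.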

CDK2/Cyclin A = experiment: Kinase selectivity profiling, 115 kinase panel; format: biochemical; conditions: 1 µM compound
PKCα = experiment: Kinase selectivity profiling, 115 kinase panel; format: biochemical; conditions: 1 µM compound
SCC12 cells [10] = experiment: Phalloidin F-actin immunofluorescence; format: cell-based, human; conditions: SCC12, 1 µM
In short: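 SCC12 cells on glass coverslips were grown overnight, then given medium with 1 μM test compound or DMSO. Cells were fixed in 4% paraformaldehyde/PBS for 15 min and permeabilised with 0.5% Triton X-100 for 5 min. F-actin was stained with Alexa 488 phalloidin, mounted with DAPI and imaged by confocal microscopy.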

skin papillomas = experiment: DMBA/TPA two-stage chemical carcinogenesis model of SCC; format: in vivo, mouse; conditions: topical 25 μg 5 times per week for 14 weeks
In short: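 40 FVB mice received topical DMBA 25 μg in acetone on day 1. From day 5 they received TPA 4.7 μg in acetone three times weekly. From day 5, groups of 20 also got test compound 25 μg in 50 μL 80% DMSO or vehicle, 5 times/week for 14 weeks. Tumour size and number were recorded weekly, blinded. Culling was at 12 mm papilloma diameter. Data are mean ± SD, 20 mice.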

MRCKα [11] = experiment: In vitro MRCKα autophosphorylation and MLC2 phosphorylation assay; format: biochemical; conditions: dephosphorylated immunoprecipitated FLAG-MRCKα
In short: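 FLAG-MRCKα (wild type, K106M or S1003A) was expressed in HEK293 for 2 days and immunoprecipitated on beads. They were incubated with lysate of IPTG-induced bacteria expressing MLC2, with western blot read-out.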

MRCKα [12] = experiment: MRCKα pS1003 western blot in HEK293 cells expressing FLAG-MRCKα; format: cell-based, human; conditions: 1 µM, 2 hours
In short: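 HEK293 cells were transfected with 10 μg pEF-FLAG-MRCKα using a lipid reagent. After 48 h, they were treated 2 h with DMSO, 3 μM or 1 μM test compound. Cells were washed in PBS and lysed in 1% SDS, 50 mM Tris-HCl pH 7.4. Lysates were shredded and analysed by SDS-PAGE and western blot for MRCKα pS1003.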

ROCK1 = experiment: Kinase selectivity profiling, 115 kinase panel; format: biochemical; conditions: 1 µM compound; apparent Km for ATP
SCC12 cells [13] = experiment: Random migration; format: cell-based, human; conditions: SCC12, 0.4 μM, 6 hours
In short: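 SCC12 cells were plated at 2×10⁴ per well of an image-lock 96-well plate. After 24 h, medium was changed to DMSO or 0.4 μM test compound. Individual cells were tracked over 6 h to give accumulated distance, Euclidean distance, velocity and directionality. Data are mean ± SEM of 120 cells; two-tailed unpaired t-tests.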

[14] = Skin and blood concentrations after topical application to FVB mice; format: in vivo; conditions: FVB mouse
In short: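 FVB mice received topical test compound in 80% (v/v) DMSO under several regimens: once at 10 μg or 25 μg; 4 × 25 μg over 2 days; or 8 × 25 μg (4 days on, 2 off, 4 on), with vehicle controls. Mice were culled 2, 4, 8 or 24 h after the final dose. Skin and blood concentrations were measured by a contract laboratory; mean ± SD from 3 mice per condition.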

CDK9/Cyclin K = experiment: Kinase selectivity profiling, 115 kinase panel; format: biochemical; conditions: 1 µM compound
SCC12 cells [15] = experiment: SCC12 cell viability; format: cell-based, human; conditions: 24 hour treatment
SCC12 cells [16] = experiment: SCC12 organotypic invasion assay; format: cell-based, human; conditions: SCC12, 0.4 μM, relative to DMSO vehicle
TSSK1 (STK22D) = experiment: Kinase selectivity profiling, 115 kinase panel; format: biochemical; conditions: 1 µM compound
[17] = test system: MLC2 phosphorylation in SCC12 cells; experiment: MLC2 phosphorylation in SCC12 cells; format: cell-based, human
In short: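 SCC12 cells were plated at 5×10⁵ per well of a 6-well plate. After 24 h, they were treated 2 h with DMSO or a dose range of test compound. Cells were washed in PBS, lysed in 1% SDS, 50 mM Tris-HCl pH 7.4, shredded, and analysed by SDS-PAGE western blotting for MLC2 phosphorylation.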

[18] = topical 25 µg twice per day for 2 days

## c1csc(-c2c[nH]c3nccc(N4CCC[C@@]5(CCCCN5)C4)c23)n1 [BDP8900]
757 cancer cell lines
  number of cancer types significantly resistant relative to all cancer cell lines: 6
  number of cancer types significantly sensitive relative to all cancer cell lines: 10
PKCγ
  inhibition of PKCγ: > 75%
DMPK [1]
  Kd: 800 pM
MRCKβ [2]
  minimum fold-selectivity for MRCKβ against all kinases tested (calculated Ki): 43 times
MRCKβ [3]
  selectivity of pMLC2 inhibition for MRCKβ relative to ROCK1 or ROCK2: > 562 times
MRCKβ [4]
  affinity (MRCKβ Ki determined in-house) higher than the DMPK Kd: 33 fold
DMPK [5]
  inhibition of DMPK: > 75%

## c1cc(-c2c[nH]c3nccc(N4CCC[C@@]5(CCCCN5)C4)c23)ncn1 [BDP9066]
SCC12 cells [6]; SCC12, 0.5 μM
  proportion of irregularly shaped cells: increased
  proportion of regularly shaped cells: reduced proportions
SCC12 cells [6]; SCC12, dose range
  2D cell area: increased
  cell roundness: decreased
SCC12 cells [6]; SCC12, varying concentrations
  proportion of elongated cells: did not vary
[7]
  compound in blood at experimental endpoint: undetectable
  mean concentration in skin at experimental endpoint: > 1000 nM
757 cancer cell lines
  number of cancer types significantly resistant relative to all cancer cell lines: 4
  number of cancer types significantly sensitive relative to all cancer cell lines: 8
ROCK2
  inhibition of ROCK2: > 75%
MRCKα pS1003 [8]
  MRCKα pS1003 histoscores in papillomas: reduced
  MRCKα pS1003 histoscores in the treated skin area: reduced
  MRCKα pS1003 immunohistochemistry staining: significant decreases
CDK9/Cyclin T1
  inhibition of CDK9/Cyclin T1: > 75%
MRCKα pS1003 [9]
  epidermal MRCKα pS1003 positive staining: significantly reduced
CDK2/Cyclin A
  inhibition of CDK2/Cyclin A: > 75%
PKCα
  inhibition of PKCα: > 75%
DMPK [1]
  Kd: 980 pM
SCC12 cells [10]
  bundling of filamentous actin at cortical and cytoplasmic regions: reduced
MRCKβ [2]
  minimum fold-selectivity for MRCKβ against all kinases tested (calculated Ki): 27 times
Skin papillomas
  average papilloma volume per mouse vs DMSO: significantly reduced
  total papilloma numbers per mouse vs DMSO: not different
  total tumor volume per mouse vs DMSO: significantly reduced
MRCKα [11]
  MRCKα S1003 autophosphorylation in vitro: blocked
  recombinant MLC2 phosphorylation by MRCKα in vitro: blocked
MRCKα [12]
  pS1003 immunoreactivity: blocked
ROCK1
  inhibition of ROCK1: > 75%
SCC12 cells [13]
  directionality of cell motility: No differences
  reduction of accumulated distance travelled: 21%
  reduction of mean Euclidean distance travelled: 18%
  reduction of mean cell velocity: 21%
MRCKβ [3]
  selectivity of pMLC2 inhibition for MRCKβ relative to ROCK1 or ROCK2: > 100 times
[14]; topical
  higher concentration in skin, repeated 25 μg doses relative to single 10 μg dose: 2.8 fold
[14]; [18]
  mean concentration in blood: 40 nM
  mean concentration in skin: 26000 nM
[14]; topical, single 25 μg or 8 X 25 μg
  level in blood after 24 hours: undetectable
[14]; topical, single 25 μg or 8 X 25 μg (either regimen)
  concentration in skin 24 hours after final dosing: over 16 μM
CDK9/Cyclin K
  inhibition of CDK9/Cyclin K: > 75%
SCC12 cells [15]; all concentrations up to 0.5 µM
  SCC12 cell viability: unaffected
SCC12 cells [15]; SCC12 cells, 1 μM
  decrease in viability: 25%
SCC12 cells [16]
  decrease in the percentage of invading cells: 50%
TSSK1 (STK22D)
  inhibition of TSSK1 (STK22D): > 75%
MRCKβ [4]
  affinity (MRCKβ Ki determined in-house) higher than the DMPK Kd: 42 fold
[17]; SCC12 cells pMLC2
  increase in cellular potency relative to BDP5290: 5 fold
[17]; read-out: EC50 inhibition of MLC2 phosphorylation, SCC12 cells, 2 hours
  EC50: 64000 pM
DMPK [5]
  inhibition of DMPK: > 75%
